Experimental data taken from ChEMBL document CHEMBL1143407, “In vivo efficacy and pharmacokinetics of voriconazole in an animal model of dermatophytosis” (Antimicrob Agents Chemother, 2007).
≈ marks a conversion by molar mass, not a printed value.

Tests used:
[1] = system: Microsporum canis; assay: Antifungal activity against Microsporum canis infected in guinea pig dermatophytosis model assessed as colony count per specimen at 20 mg/kg/day, po administered 12 days measured after 14 days; assay type: functional
How it was run: (§1)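 Female guinea pigs (418 to 482 g) were inoculated on shaved skin with M. canis clinical-isolate microconidia at about 8 × 10⁵ conidia/ml. Oral solution was given by gavage at 20 mg/kg/day on days 3 to 14; controls were untreated (n = 8 per group). Skin scrapings were cultured on SAB with cycloheximide/chloramphenicol for 28 days and CFU per specimen counted. Groups were compared by Wilcoxon two-sample test.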

[2] = Cmax in guinea pig interstitial fluid at 20 mg/kg/day, po after 3 hrs; assay type: ADME, organism-based, Cavia porcellus; parameters: dose 20 mg/kg/day, route oral
How it was run: (§2)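 Day 14: the first three treated guinea pigs, infected and dosed as above, were studied under anesthesia. Dermal microdialysis catheters were placed in normal and inoculated skin and perfused with isotonic NaCl at 1 μl/min. Probes were calibrated beforehand by retrodialysis (5 and 10 μg/ml). Dialysates were collected every 30 min for 3 h after the twelfth 20 mg/kg oral dose. Unbound level = 100 × C_dialysate/RR, by isocratic RP-18 HPLC.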

[3] = Drug level in guinea pig whole blood at 20 mg/kg/day, po after 3 hrs; assay type: ADME, organism-based, Cavia porcellus; parameters: route oral; details: read-out: Drug uptake
How it was run: (§3)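 Day 14: three infected guinea pigs received the twelfth 20 mg/kg oral gavage dose. Whole blood was drawn from the eye vein hourly from 1 h. 3-mm full-thickness punch biopsies were taken hourly from the lesion margin over 3 h. Blood was precipitated with acetonitrile. Biopsies were extracted 6 h in acetonitrile-ammonium phosphate with freeze-thaw cycles. Total drug was measured by isocratic RP-18 HPLC (LLOQ 0.2 μg/ml).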

[4] = Cmax in guinea pig skin biopsy specimen at 20 mg/kg/day, po after 3 hrs; assay type: ADME, organism-based, Cavia porcellus, Zone of skin; parameters: dose 20 mg/kg/day, route oral; how it was run: as §3
[5] = system: Microsporum audouinii; assay: Antimicrobial activity against Microsporum audouinii; assay type: functional
[6] = system: Microsporum canis; assay: Antifungal activity against Microsporum canis infected in guinea pig dermatophytosis model assessed as colony count per specimen at 20 mg/kg/day, po after 3 days; assay type: functional; how it was run: as §1
[7] = system: Nannizzia nana; assay: Antimicrobial activity against Microsporum nanum; assay type: functional
[8] = system: Microsporum canis; assay: Antifungal activity against Microsporum canis infected in guinea pig dermatophytosis model assessed as colony count per specimen at 20 mg/kg/day, po administered 12 days measured after 17 days; assay type: functional; how it was run: as §1
[9] = Cmax in guinea pig skin at 20 mg/kg/day, po after 3 hrs; assay type: ADME, organism-based, Cavia porcellus, Zone of skin; parameters: dose 20 mg/kg/day, route oral; how it was run: as §3
[10] = system: Microsporum canis; assay: Antifungal activity against Microsporum canis infected in guinea pig dermatophytosis model assessed as colony count per specimen at 20 mg/kg/day, po after 7 days; assay type: functional; how it was run: as §1
[11] = Drug level in guinea pig interstitial fluid at 20 mg/kg/day, po after 3 hrs; assay type: ADME, organism-based, Cavia porcellus; parameters: route oral; details: read-out: Drug uptake; how it was run: as §2
[12] = Cmax in guinea pig whole blood at 20 mg/kg/day, po after 3 hrs; assay type: ADME, organism-based, Cavia porcellus; parameters: dose 20 mg/kg/day, route oral; how it was run: as §3
[13] = Cmin in guinea pig whole blood at 20 mg/kg/day, po after 3 hrs; assay type: ADME, organism-based, Cavia porcellus; parameters: route oral; details: read-out: Cmin; how it was run: as §3
[14] = system: Microsporum canis; assay: Antimicrobial activity against Microsporum canis; assay type: functional
How it was run: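 MIC was determined by CLSI M38-A broth dilution, modified to use 10⁵ CFU/ml inoculum and 10 days incubation at 25°C. The organism was a clinical M. canis isolate, tested in triplicate.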

[15] = system: Nannizzia gypsea; assay: Antimicrobial activity against Microsporum gypseum; assay type: functional
[16] = system: Microsporum distortum; assay: Antimicrobial activity against Microsporum distortum; assay type: functional
[17] = Drug level in guinea pig skin biopsy specimen at 20 mg/kg/day, po after 3 hrs; assay type: ADME, organism-based, Cavia porcellus, Zone of skin; parameters: route oral; details: read-out: Drug uptake; how it was run: as §3
[18] = Cmin in guinea pig skin biopsy specimen at 20 mg/kg/day, po after 3 hrs; assay type: ADME, organism-based, Cavia porcellus, Zone of skin; parameters: route oral; details: read-out: Cmin; how it was run: as §3
[19] = system: Paraphyton cookei; assay: Antimicrobial activity against Microsporum cookei; assay type: functional

SMILES: C[C@@H](c1ncncc1F)[C@](O)(Cn1cncn1)c1ccc(F)cc1F [VORICONAZOLE]
- Activity [1]: 0.3
- Cmax [2]: 2000 ng/mL
- concentration at 3 h [3]: 6300 ng/mL
- Cmax [4]: 35900 ng/g
- MIC [5]: 0.01 µg/mL (≈ 0.0286 µM)
- Activity [6]: 6.4
- MIC [7]: 0.01 µg/mL (≈ 0.0286 µM)
- Activity [8]: 0.2
- Cmax [9]: 28100 ng/g
- Activity [10]: 4.1
- concentration at 3 h [11]: 1400 ng/mL
- Cmax [12]: 7700 ng/mL
- concentration at 3 h [13]: 4000 ng/mL
- MIC [14]: 0.25 µg/mL (≈ 0.716 µM)
- MIC [15]: 0.01 µg/mL (≈ 0.0286 µM)
- MIC [16]: 0.01 µg/mL (≈ 0.0286 µM)
- concentration at 3 h [17]: 18300 ng/g
- concentration at 3 h [18]: 9100 ng/g
- MIC [19]: 0.01 µg/mL (≈ 0.0286 µM)
